Consider four compounds from ChEMBL document CHEMBL1128234, “Isothiocyanate-substituted benzyl ether opioid receptor ligands derived from 6 beta-naltrexol” (J Med Chem, 1995).

For experiment [1], the target named is Mu-type opioid receptor (Cavia porcellus) (UniProt P97266). Nature of the experiment: Irreversible binding affinity at mu-receptor was evaluated as % of control specific binding remaining unwashed at concentration of 10 (nM) using [3H]-DAMGO radioligand Values from 3 separate assays (+/-10%). The method in brief: (§1)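 Diluted guinea pig brain homogenate is exposed to ligand for 60 min at 25 °C; protected samples are first preincubated 15 min at 37 °C with 1 naloxone. Washed samples are diluted in ice-cold Tris pH 7.4, spun at 10000g for 15 min at 4 °C, then resuspended and incubated 15 min at 37 °C, twice. Read-out is standard radioligand binding, expressed as % of recovery-sample specific binding. Test ligands run in triplicate; reference averaged over three assays.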

The target is the same in experiment [2]. Nature of the experiment: Irreversible binding affinity at mu-receptor was evaluated as % of control specific binding remaining washed at concentration of 10 (nM) using [3H]DAMGO radioligand Values from 3 separate assays (+/-10%).
Experiment [3] can be described thus: Inhibitory concentration was determined against delta-opioid receptor using [3H]- DPDPE radioligand.
Experiment [4] addresses Mu-type opioid receptor (Cavia porcellus) (UniProt P97266). Nature of the experiment: Irreversible binding affinity at mu-receptor was evaluated as % of control specific binding remaining protected at concentration of 10 (nM) using [3H]DAMGO radioligand Values from 3 separate assays (+/-10%). The method, boiled down: as §1
For experiment [5], the target named is Kappa-type opioid receptor (Cavia porcellus, UniProt P41144). Nature of the experiment: Inhibitory concentration against Opioid receptor kappa 1 using [3H]- U-69,593 radioligand. The method in brief:
(§2)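 Guinea pig brain (minus cerebellum) homogenate in 0.05 M Tris pH 7.4, diluted 1:60 (0.8-1.5 mg protein/ml). Ligand tested in duplicate at nine concentrations; 60 min at 25 °C. Nonspecific binding defined with naloxone. Filtration, ice-cold buffer rinse, scintillation counting.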

Experiment [6] deals with Kappa-type opioid receptor (Cavia porcellus) (UniProt P41144). Nature of the experiment: Irreversible binding affinity at Opioid receptor kappa 1 was evaluated as % of control specific binding remaining unwashed at concentration of 90 (nM) using [3H]U-69593 radioligand. The method, boiled down:
as §1

Experiment [7] addresses Mu-type opioid receptor (Cavia porcellus) (UniProt P97266). Nature of the experiment: Irreversible binding affinity at mu-receptor was evaluated as % of control specific binding remaining protected at concentration of 35 (nM) using [3H]DAMGO radioligand. The method, boiled down: as §1
For experiment [8] the target is unchanged. Nature of the experiment: Irreversible binding affinity at mu-receptor was evaluated as % of control specific binding remaining unwashed at concentration of 35 (nM) using [3H]DAMGO radioligand. The method, boiled down: (§3)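 Guinea pig brain homogenate (less cerebellum) in 0.05 M Trizma pH 7.4, diluted 1:60. It was incubated with ligand 60 min at 25 °C, then diluted in ice-cold buffer and centrifuged 10000g. Washed samples were resuspended in buffer, incubated 15 min at 37 °C and recentrifuged. Binding used 1.0 nM [3H]DAMGO for 60 min at 25 °C, with filtration and counting. Nonspecific binding was set with 10 µM naloxone. Triplicates; % specific binding was taken relative to recovery controls.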

Experiment [9] addresses Mu-type opioid receptor (Cavia porcellus, UniProt P97266). Nature of the experiment: Inhibitory concentration was determined against Opioid receptor mu 1 using [3H]- DAMGO radioligand. The method, boiled down:
as §2

In experiment [10] the target is Kappa-type opioid receptor (Cavia porcellus) (UniProt P41144). Nature of the experiment: Irreversible binding affinity at Opioid receptor kappa 1 was evaluated as % of control specific binding remaining washed at concentration of 90 (nM) using [3H]-U-69,593 radioligand. The method in brief:
as §1

Experiment [11] addresses Mu-type opioid receptor (Cavia porcellus) (UniProt P97266). Nature of the experiment: Irreversible binding affinity at mu-receptor was evaluated as % of control specific binding remaining washed at concentration of 35 (nM) using [3H]-DAMGO radioligand. The method, boiled down:
as §3

Experiment [12] deals with Kappa-type opioid receptor (Cavia porcellus) (UniProt P41144). Nature of the experiment: Irreversible binding affinity at Opioid receptor kappa 1 was evaluated as % of control specific binding remaining protected at concentration of 90 (nM) using [3H]U-69593 radioligand. The method, boiled down:
as §1

The target of experiment [13] is Opioid receptors; mu/kappa/delta. Nature of the experiment: Inhibitory concentration was determined against Opioid receptors using [3H]- bremazocine radioligand. In kind it is protein assay, Cavia porcellus. The method, boiled down: as §2
For experiment [14], the target named is Kappa-type opioid receptor (Cavia porcellus) (UniProt P41144). Nature of the experiment: Irreversible binding affinity at Opioid receptor kappa 1 was evaluated as % of control specific binding remaining protected at concentration of 30 (nM) using [3H]U-69593 radioligand. The method, boiled down:
as §1

For experiment [15], the target named is Mu-type opioid receptor (Cavia porcellus) (UniProt P97266). Nature of the experiment: Irreversible binding affinity at mu-receptor was evaluated as % of control specific binding remaining protected at concentration of 5 (nM) using [3H]-DAMGO radioligand. The method, boiled down:
as §1

For experiment [16] the target is unchanged. Nature of the experiment: Irreversible binding affinity at mu-receptor was evaluated as % of control specific binding remaining unwashed at concentration of 5 (nM) using [3H]DAMGO radioligand. The method in brief: as §3
Experiment [17] has the same target. Nature of the experiment: Irreversible binding affinity at mu-receptor was evaluated as % of control specific binding remaining unwashed at concentration of 2.5 (nM) using [3H]DAMGO radioligand. The method in brief:
as §1

Experiment [18] shares this target. Nature of the experiment: Irreversible binding affinity at mu-receptor was evaluated as % of control specific binding remaining washed at concentration of 2.5 (nM) using [3H]DAMGO radioligand. The method in brief: as §3
Experiment [19] concerns the target Kappa-type opioid receptor (Cavia porcellus) (UniProt P41144). Nature of the experiment: Irreversible binding affinity at Opioid receptor kappa 1 was evaluated as % of control specific binding remaining washed at concentration of 42 (nM) using [3H]U-69593 radioligand. The method, boiled down: as §1
The target in experiment [20] is Mu-type opioid receptor (Cavia porcellus) (UniProt P97266). Nature of the experiment: Irreversible binding affinity at mu-receptor was evaluated as % of control specific binding remaining washed at concentration of 5 (nM) using [3H]-DAMGO radioligand. The method, boiled down: as §3
Experiment [21] deals with Kappa-type opioid receptor (Cavia porcellus) (UniProt P41144). Nature of the experiment: Irreversible binding affinity at Opioid receptor kappa 1 was evaluated as % of control specific binding remaining unwashed at concentration of 30 (nM) using [3H]U-69593 radioligand. The method, boiled down: as §1
The target of experiment [22] is Mu-type opioid receptor (Cavia porcellus) (UniProt P97266). Nature of the experiment: Irreversible binding affinity at mu-receptor was evaluated as % of control specific binding remaining protected at concentration of 2.5 (nM) using [3H]DAMGO radioligand. The method in brief:
as §1

The target in experiment [23] is Kappa-type opioid receptor (Cavia porcellus) (UniProt P41144). Nature of the experiment: Irreversible binding affinity at Opioid receptor kappa 1 was evaluated as % of control specific binding remaining washed at concentration of 30 (nM) using [3H]U-69593 radioligand. The method in brief:
as §1

Experiment [24] has the same target. Nature of the experiment: Irreversible binding affinity at Opioid receptor kappa 1 was evaluated as % of control specific binding remaining unwashed at concentration of 42 (nM) using [3H]U-69593 radioligand. The method, boiled down: as §1
For experiment [25] the target is unchanged. Nature of the experiment: Irreversible binding affinity at Opioid receptor kappa 1 was evaluated as % of control specific binding remaining protected at concentration of 42 (nM) using [3H]U-69593 radioligand. The method in brief:
as §1

Experiment [26] deals with Mu-type opioid receptor (Cavia porcellus) (UniProt P97266). Nature of the experiment: Irreversible binding affinity at mu-receptor was evaluated as % of control specific binding remaining protected at concentration of 50 (nM) using [3H]DAMGO radioligand. The method in brief: as §1
For experiment [27] the target is unchanged. Nature of the experiment: Irreversible binding affinity at mu-receptor was evaluated as % of control specific binding remaining unwashed at concentration of 50 (nM) using [3H]DAMGO radioligand. The method in brief:
as §3

Experiment [28] concerns the target Kappa-type opioid receptor (Cavia porcellus) (UniProt P41144). Nature of the experiment: Irreversible binding affinity at Opioid receptor kappa 1 was evaluated as % of control specific binding remaining washed at concentration of 20 (nM) using [3H]U-69593 radioligand. The method, boiled down: as §1
Experiment [29] shares this target. Nature of the experiment: Irreversible binding affinity at Opioid receptor kappa 1 was evaluated as % of control specific binding remaining unwashed at concentration of 20 (nM) using [3H]U-69593 radioligand. The method, boiled down: as §1
Experiment [30] shares this target. Nature of the experiment: Irreversible binding affinity at Opioid receptor kappa 1 was evaluated as % of control specific binding remaining washed at concentration of 40 (nM) using [3H]U-69593 radioligand. The method, boiled down: as §1
The target of experiment [31] is Mu-type opioid receptor (Cavia porcellus) (UniProt P97266). Nature of the experiment: Irreversible binding affinity at mu-receptor was evaluated as % of control specific binding remaining unwashed at concentration of 30 (nM) using [3H]DAMGO radioligand. The method in brief: as §3
The target is the same in experiment [32]. Nature of the experiment: Irreversible binding affinity at mu-receptor was evaluated as % of control specific binding remaining washed at concentration of 50 (nM) using [3H]DAMGO radioligand. The method in brief: as §3
Experiment [33] deals with Kappa-type opioid receptor (Cavia porcellus) (UniProt P41144). Nature of the experiment: Irreversible binding affinity at Opioid receptor kappa 1 was evaluated as % of control specific binding remaining protected at concentration of 20 (nM) using [3H]U-69593 radioligand. The method, boiled down:
as §1

The target in experiment [34] is Mu-type opioid receptor (Cavia porcellus) (UniProt P97266). Nature of the experiment: Irreversible binding affinity at mu-receptor was evaluated as % of control specific binding remaining washed at concentration of 30 (nM) using [3H]DAMGO radioligand. The method in brief:
as §3

Experiment [35] shares this target. Nature of the experiment: Irreversible binding affinity at mu-receptor was evaluated as % of control specific binding remaining protected at concentration of 30 (nM) using [3H]DAMGO radioligand. The method, boiled down:
as §1

Experiment [36] deals with Kappa-type opioid receptor (Cavia porcellus) (UniProt P41144). Nature of the experiment: Irreversible binding affinity at Opioid receptor kappa 1 was evaluated as % of control specific binding remaining unwashed at concentration of 40 (nM) using [3H]U-69593 radioligand. The method, boiled down: as §1
For experiment [37] the target is unchanged. Nature of the experiment: Irreversible binding affinity at Opioid receptor kappa 1 was evaluated as % of control specific binding remaining protected at concentration of 40 (nM) using [3H]U-69593 radioligand. The method, boiled down: as §1

Broadly, the pIC50 is the negative decadic logarithm of the IC50, by convention in mol/L. Read a high pIC50 as a small IC50. A word on the IC50: it is the concentration needed to halve the response being measured. A lower IC50 goes with inhibition by little substance.

pIC50: −log10 of the molar value.

Sequence of Kappa-type opioid receptor (Cavia porcellus) (P41144 whole entry): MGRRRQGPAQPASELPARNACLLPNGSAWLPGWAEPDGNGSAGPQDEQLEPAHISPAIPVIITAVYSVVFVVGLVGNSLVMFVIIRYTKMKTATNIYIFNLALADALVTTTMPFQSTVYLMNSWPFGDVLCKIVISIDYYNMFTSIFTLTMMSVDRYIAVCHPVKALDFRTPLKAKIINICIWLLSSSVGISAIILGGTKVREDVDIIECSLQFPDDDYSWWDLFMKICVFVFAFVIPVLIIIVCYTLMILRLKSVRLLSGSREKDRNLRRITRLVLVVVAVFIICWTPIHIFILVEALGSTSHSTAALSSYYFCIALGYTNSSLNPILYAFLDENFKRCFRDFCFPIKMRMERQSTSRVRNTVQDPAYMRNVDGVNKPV
Sequence of Kappa-type opioid receptor (P41144 whole entry): as above
Sequence of Mu-type opioid receptor (P97266 whole entry): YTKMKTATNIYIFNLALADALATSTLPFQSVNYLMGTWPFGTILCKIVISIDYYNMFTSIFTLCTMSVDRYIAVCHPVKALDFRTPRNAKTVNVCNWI
Sequence of Mu-type opioid receptor (Cavia porcellus) (P97266 whole entry): as above

Regarding `Oc1ccc2c3c1OC1[C@H](OCc4ccccc4)CCC4(O)C(C2)N(CC2CC2)CCC314` (stereo partly drawn), the Control in experiment [1] was 14%; in [2] it was 100%; in [4] it was 104%. The pIC50 in experiment [3] is 8.54.
Consider `Oc1ccc2c3c1O[C@H]1[C@H](OCc4ccc(N=C=S)cc4)CC[C@@]4(O)C(C2)N(CC2CC2)CCC314` (stereo partly drawn), for which the values for the negative-log IC50 (pIC50) in experiment [5] and in [9] were 7.68 and 8.02, respectively. Moreover, the Control was 14% in experiment [6]; 48% in [7]; 14% in experiment [8]; 28% in experiment [10]; 46% in experiment [11]; 27% in experiment [12]. This compound came in with an IC50 in experiment [13] of 22 nM.
In the case of `Oc1ccc2c3c1O[C@H]1[C@H](OCc4ccccc4N=C=S)CC[C@@]4(O)C(C2)N(CC2CC2)CCC314` (stereo partly drawn), the Control in experiment [14] is 55%; in experiment [15] it was 36%; in experiment [16], 7%; in experiment [17], 47%; in experiment [18], 40%; in experiment [19], 21%. The Control was found to be 15% in [20]; 36% in [21]; 68% in experiment [22]; 35% in experiment [23]; 13% in experiment [24]; 40% in experiment [25]. For the same compound, the values for the pIC50 in experiment [5] and in experiment [9] were 8.09 and 9.10, respectively. Moreover, in [13], the IC50 was 8.8 nM.
With `Oc1ccc2c3c1O[C@H]1[C@H](OCc4ccc(CN=C=S)cc4)CC[C@@]4(O)C(C2)N(CC2CC2)CCC314` (stereo partly drawn), the pIC50 in experiment [5] was 8.13; in [9], 7.96. Also, the Control came to 60% in [26]; 22% in experiment [27]; 68% in [28]; 61% in experiment [29]; 58% in experiment [30]; 59% in experiment [31]. The Control was determined as 58% in experiment [32]; 95% in [33]; 56% in experiment [34]; 67% in [35]; 32% in [36]; 64% in experiment [37]. The compound also gave an IC50 in [13] of 21 nM.
